Measured values reported in ChEMBL document CHEMBL4118039, “Inflammation Modulatory Phorbol Esters from the Seeds of Aquilaria malaccensis” (J Nat Prod, 2017).

Assays:
[1] = tested on: A549; assay: Cytotoxicity against human A549 cells assessed as reduction in cell viability after 72 hrs by MTT assay; assay type: functional, cell-based; conditions: A549, 72 h
[2] = tested on: Neutrophil; assay: Anti-inflammatory activity in human neutrophils assessed as inhibition of fMLF/CB-induced elastase release by measuring degranulation of azurophilic granules using MeOSuc-Ala-Ala-ProVal-p-nitroanilide as substrate preincubated for 5 mins followed by CB/fMLF stimulation; assay type: functional, cell-based
How it was run: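 Neutrophils from human blood (dextran sedimentation, Ficoll-Hypaque, hypotonic lysis of red cells; >98% viable by trypan blue) held in Ca2+-free HBSS pH 7.4 at 4 °C. Cells at 3 × 10^5/mL with 100 μM substrate, 2 min at 37 °C, compound 5 min, then fMLF 100 nM/CB 0.5 μg/mL. A405 followed continuously. Expressed as % of drug-free fMLF/CB control; three repeats.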

[3] = tested on: HepG2; assay: Cytotoxicity against human HepG2 cells assessed as reduction in cell viability after 72 hrs by MTT assay; assay type: functional, cell-based; conditions: HepG2, 72 h
[4] = tested on: Neutrophil; assay: Proinflammatory activity in human neutrophils assessed as superoxide anion generation at 10 uM incubated for 5 mins by spectrophotometric method relative to control; assay type: ADME, cell-based
How it was run: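 Neutrophils at 3 × 10^5/mL in Ca2+-free HBSS pH 7.4, supplemented with 0.5 mg/mL ferricytochrome c and 1 mM Ca2+. Equilibrated 2 min at 37 °C, then exposed to compound at 10 μM for 5 min without fMLF/CB. SOD-inhibitable cytochrome c reduction followed continuously at 550 nm with stirring; expressed versus fMLF/CB-activated response as 100%. Means ± SEM, n = 3−5.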

[5] = tested on: Neutrophil; assay: Anti-inflammatory activity in human neutrophils assessed as inhibition of fMLF/CB-induced superoxide anion generation preincubated for 5 mins followed by CB stimulation for 3 mins and subsequent fMLF stimulation for 10 mins by spectrophotometric method; assay type: functional, cell-based
How it was run: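 Same neutrophil preparation. Cells at 3 × 10^5/mL with 0.5 mg/mL ferricytochrome c and 1 mM Ca2+, 2 min at 37 °C, then compound or DMSO 5 min, CB 1 μg/mL 3 min, fMLF 100 nM 10 min. SOD-inhibitable cytochrome c reduction read continuously at 550 nm with stirring. Means ± SEM, n = 3−5.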

[6] = tested on: Neutrophil; assay: Proinflammatory activity in human neutrophils assessed as elastase release by measuring degranulation of azurophilic granules using MeOSuc-Ala-Ala-ProVal-p-nitroanilide as substrate incubated for 5 mins relative to control; assay type: cell-based
How it was run: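 Neutrophils isolated from human blood by dextran sedimentation, Ficoll-Hypaque centrifugation and hypotonic erythrocyte lysis, >98% viable by trypan blue, held in Ca2+-free HBSS pH 7.4 at 4 °C. Cells at 3 × 10^5/mL with 100 μM substrate, equilibrated 2 min at 37 °C, then compound at 10 μM for 5 min without fMLF/CB. A405 monitored continuously; expressed versus fMLF/CB-stimulated release taken as 100%.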

[7] = tested on: Neutrophil; assay: Proinflammatory activity in human neutrophils assessed as superoxide anion generation at 10 uM preincubated for 5 mins followed by CB addition measured after 3 mins by spectrophotometric method relative to control; assay type: ADME, cell-based; conditions: 0.05 h
How it was run: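 Cytochrome c reduction at 550 nm as above (0.5 mg/mL ferricytochrome c, 1 mM Ca2+, 37 °C, 3 × 10^5 neutrophils/mL). Compound 10 μM given without fMLF/CB stimulation, or with CB only. Expressed relative to the fMLF/CB response taken as 100%. Means ± SEM, n = 3−5.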

SMILES	IC50 [2]	IC50 [5]	Activity [7]	IC50 [1]	IC50 [3]	Activity [4]	Activity [6]
CC(=O)O[C@@]12[C@H](OC(=O)/C=C/C=C/C=O)[C@@H](C)[C@@]3(O)[C@@H](C=C(CO)C[C@]4(O)C(=O)C(C)=C[C@@H]34)[C@@H]1C2(C)C	2.7 µM	–	–	> 10 µM	> 10 µM	106.1%	–
CCCCCCCC/C=C\CCCCCCCC(=O)OCC1=C[C@H]2[C@@H]3C(C)(C)[C@]3(OC(C)=O)C[C@@H](C)[C@]2(O)[C@@H]2C=C(C)C(=O)[C@@]2(O)C1	> 10 µM	–	–	> 10 µM	> 10 µM	18.1%	–
CCCCCCC[C@@H](O)[C@@H](O)/C=C/C=C/C(=O)O[C@@H]1[C@@H](C)[C@@]2(O)[C@@H](C=C(CO)C[C@]3(O)C(=O)C(C)=C[C@@H]23)[C@@H]2C(C)(C)[C@]12OC(C)=O	–	–	–	> 10 µM	> 10 µM	106%	10.5%
CCCCCCC[C@H](O)[C@@H](O)/C=C/C=C/C(=O)O[C@@H]1[C@@H](C)[C@@]2(O)[C@@H](C=C(CO)C[C@]3(O)C(=O)C(C)=C[C@@H]23)[C@@H]2C(C)(C)[C@]12OC(C)=O	–	–	–	> 10 µM	> 10 µM	107.1%	9.2%
CCCCCCCCCCCCCC(=O)O[C@@H]1[C@@H](C)[C@@]2(O)[C@@H](C=C(CO)C[C@]3(O)C(=O)C(C)=C[C@@H]23)[C@@H]2C(C)(C)[C@]12OC(C)=O [PHORBOL MYRISTATE ACETATE]	–	–	–	–	–	102.7%	44.2%

Now from value to compound, other results behind:

IC50 [2]	IC50 [5]	Activity [7]	SMILES	IC50 [1]	IC50 [3]	Activity [4]	Activity [6]
> 10 µM	> 10 µM	–	CCCCCCCC/C=C\CCCCCCCC(=O)OCC(O)COC(=O)CCCCCCC/C=C\CCCCCCCC	> 10 µM	> 10 µM	–	–
0.8 µM	–	–	CCCCCCCCCC(=O)O[C@@]12C[C@@H](C)[C@@]3(O)[C@@H](C=C(CO)C[C@]4(O)C(=O)C(C)=C[C@@H]34)[C@@H]1C2(C)C	> 10 µM	> 10 µM	95.3%	–
2.1 µM	–	–	CCCCCCCC(=O)O[C@@]12C[C@@H](C)[C@@]3(O)[C@@H](C=C(CO)C[C@]4(O)C(=O)C(C)=C[C@@H]34)[C@@H]1C2(C)C	> 10 µM	> 10 µM	109.6%	–
> 10 µM	–	74.5%	CCCCCCCC/C=C\CCCCCCCC(=O)OCC(CO)OC(=O)CCCCCCCCCCCCCCC (stereo unspecified)	> 10 µM	> 10 µM	–	–
3.3 µM	1.8 µM	–	O=c1cc(N2CCOCC2)oc2c(-c3ccccc3)cccc12 [LY-294002]	–	–	–	–
